For experiment [1], the target named is T1, Human immunodeficiency virus type 1 integrase (Human immunodeficiency virus 1, UniProt Q7ZJM1). Description: (§1) Inhibitory activity against HIV-1 integrase. The method in brief:
(§2)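 Purified recombinant wild-type HIV-1 integrase, 200 nM final, preincubated with inhibitor for 30 min at 30 °C. Buffer: 25 mM MOPS pH 7.2, 7.5 mM MnCl2, 50 mM NaCl, 10% DMSO, 10% glycerol, BSA, DTT, 2-mercaptoethanol. Then 20 nM 5'-32P-labeled 21mer U5 duplex added for 60 min. Products run on denaturing 20% polyacrylamide gel and quantified by phosphorimager.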

The target of experiment [2] is T1, Human immunodeficiency virus type 1 integrase. The description is as §1. A digest of the protocol:
as §2
The source holds these as a separate data set.

The target in experiment [3] is T2, Human immunodeficiency virus type 1 protease (Human immunodeficiency virus 1, UniProt Q72874). Description: Inhibitory activity against HIV-1 protease.
In experiment [4] the target is T3, Human immunodeficiency virus type 2 integrase (Human immunodeficiency virus 2, UniProt P89582).
T3 sequence (P89582 whole entry): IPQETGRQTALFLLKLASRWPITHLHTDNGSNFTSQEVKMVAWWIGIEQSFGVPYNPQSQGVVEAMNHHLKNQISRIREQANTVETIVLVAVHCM
Description: Inhibitory activity against HIV-2 Integrase was measured using 3'-processing (3'-proc) assay. The method in brief:
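HIV-2 integrase, 200 nM final, preincubated 30 min at 30 °C with inhibitor in Mn2+/MOPS pH 7.2 buffer containing 10% DMSO. 3'-processing started with 20 nM 5'-32P-labeled 21mer duplex substrate and run 60 min more. Denaturing 20% PAGE, phosphorimager quantitation of the 19mer product.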

Experiment [5] has as its target T2, Human immunodeficiency virus type 1 protease. Description: Inhibitory activity against HIV-1 Protease.
For experiment [6], the system named is Feline immunodeficiency virus. The experiment can be described thus: Inhibitory activity against feline was measured immunodeficiency virus (FIV) using 3'-processing (3'-proc) assay.. It is filed as functional. A digest of the protocol:
(§3)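 Recombinant FIV or SIV integrase, 600 nM final, preincubated 30 min at 30 °C with inhibitor in Mn2+/MOPS pH 7.2 buffer with 10% DMSO. 20 nM 5'-32P-labeled 21mer duplex added and incubated 60 min. The 3'-processed 19mer was resolved on denaturing 20% polyacrylamide gel and quantified by phosphorimager.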

For experiment [7], the system named is CCRF-CEM. The experiment can be described thus: Inhibitory activity against HIV-1 infected CEM cells. It is filed as functional, cell-based. The conditions noted are these: Homo sapiens.
The subject of experiment [8] is Simian immunodeficiency virus. Description: Inhibitory activity against simian was measured immunodeficiency virus (SIV) using 3'-processing (3'-proc). It is filed as functional. The method in brief:
as §3

The target of the next experiment is T4, DNA topoisomerase 1 (Homo sapiens, UniProt P11387).
T4 sequence (P11387 whole entry): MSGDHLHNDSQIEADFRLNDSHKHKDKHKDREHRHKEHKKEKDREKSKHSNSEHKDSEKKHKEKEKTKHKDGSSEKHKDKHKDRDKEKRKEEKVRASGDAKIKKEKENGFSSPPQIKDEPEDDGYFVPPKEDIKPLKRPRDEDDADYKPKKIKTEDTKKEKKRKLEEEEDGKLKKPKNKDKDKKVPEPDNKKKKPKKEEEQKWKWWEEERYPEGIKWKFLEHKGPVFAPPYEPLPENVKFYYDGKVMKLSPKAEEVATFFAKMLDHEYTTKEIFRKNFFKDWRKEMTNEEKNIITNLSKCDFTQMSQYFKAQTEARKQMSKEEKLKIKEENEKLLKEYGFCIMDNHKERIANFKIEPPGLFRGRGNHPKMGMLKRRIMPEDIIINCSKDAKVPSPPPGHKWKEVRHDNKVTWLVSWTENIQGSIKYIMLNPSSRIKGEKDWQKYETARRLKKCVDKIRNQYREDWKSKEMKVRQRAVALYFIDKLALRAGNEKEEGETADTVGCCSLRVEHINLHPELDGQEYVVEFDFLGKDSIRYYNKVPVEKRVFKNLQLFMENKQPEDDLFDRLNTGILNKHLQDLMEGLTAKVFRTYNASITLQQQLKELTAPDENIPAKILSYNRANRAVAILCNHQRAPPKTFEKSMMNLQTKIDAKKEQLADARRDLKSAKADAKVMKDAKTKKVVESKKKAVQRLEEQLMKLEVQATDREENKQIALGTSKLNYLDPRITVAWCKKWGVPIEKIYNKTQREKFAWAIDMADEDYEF
The experiment can be described thus: Inhibitory activity against topoisomerase I. A digest of the protocol: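 Eukaryotic topoisomerase I on a duplex oligonucleotide with a single strong cleavage site, 3'-end labeled with α-[32P]cordycepin. Scored both for induction of cleavable complexes and for blocking camptothecin-induced complexes. Stopped with 0.5% SDS, proteinase K 60 min at 50 °C, denaturing 16% PAGE.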

For experiment [9], the system named is CCRF-CEM. Description: Inhibitory activity against HIV-1 infected CEM cells; inactive. The experiment is classed as functional, cell-based, Homo sapiens.

One may read the IC50 as the concentration needed to halve the response being measured.

Molecules are shown by their SMILES.

T1 sequence (Q7ZJM1 whole entry): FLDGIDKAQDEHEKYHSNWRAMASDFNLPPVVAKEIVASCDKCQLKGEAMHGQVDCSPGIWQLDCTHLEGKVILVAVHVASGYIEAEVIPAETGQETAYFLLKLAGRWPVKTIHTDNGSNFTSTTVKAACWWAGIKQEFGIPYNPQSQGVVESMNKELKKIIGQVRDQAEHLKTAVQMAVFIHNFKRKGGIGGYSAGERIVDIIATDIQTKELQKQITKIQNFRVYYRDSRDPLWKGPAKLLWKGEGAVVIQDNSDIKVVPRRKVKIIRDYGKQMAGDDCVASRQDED

As to `O=C1C(O)=C(C(C2=C(O)C(=O)c3ccccc3C2=O)c2ccc(Cl)cc2)C(=O)c2ccccc21`, the IC50 in [1] and in [2] was more than 100 µM each time.

In the case of `O=C1C(O)=C(C(C2=C(O)C(=O)c3ccccc3C2=O)c2ccc(Cl)cc2Cl)C(=O)c2ccccc21`, the IC50 in experiment [1] stood at 40 µM; in experiment [3] it was 24 µM; in [2] it was 37 µM.

For `O=c1c(C(c2ccc(C(c3c(O)oc4ccccc4c3=O)c3c(O)oc4ccccc4c3=O)cc2)c2c(O)oc3ccccc3c2=O)c(O)oc2ccccc12`, the IC50 is 1 µM in experiment [4]; 0.8 µM in experiment [1]; 1.7 µM in experiment [5]; 2.2 µM in [6]; 11.5 µM with CCRF-CEM [7]; 2.3 µM in experiment [8]. Also, the IC50 in experiment [2] stood at 1.5 µM; against DNA topoisomerase 1, 10 µM.

In the case of `O=C1Oc2ccccc2C(O)C1Sc1c(O)oc2ccccc2c1=O` (configuration not stated), the IC50 in [1] was found to be 100 µM; in experiment [3], 21 µM; in experiment [2], 80 µM.

For the compound `CC(=O)Nc1ccc(C(C2=C(O)C(=O)c3ccccc3C2=O)C2=C(O)C(=O)c3ccccc3C2=O)cc1`, the half-inhibitory concentration (IC50) worked out at 78 µM in [1] and 86 µM in experiment [2].

With `COc1ccc2c(O)c(S(=O)(=O)c3ccc(C)cc3)c(=O)oc2c1`, the IC50 in experiment [1], in experiment [3] and in experiment [2] was more than 100 µM each time.

On to `CC(C1=C(O)C(=O)c2ccccc2C1=O)C1=C(O)C(=O)c2ccccc2C1=O`, for which the IC50 in experiment [1] and in [2] was more than 100 µM in each case.

Consider `O=C1C(O)=C(C(CCc2ccccc2)C2=C(O)C(=O)c3ccccc3C2=O)C(=O)c2ccccc21`, for which the IC50 in experiment [1] was 90 µM; in [2], 83 µM.

`CCOc1ccc(C(C2=C(O)C(=O)c3ccccc3C2=O)C2=C(O)C(=O)c3ccccc3C2=O)cc1OC`: the IC50 in experiment [1] and in experiment [2] was more than 100 µM throughout.

Turning to `CC(=O)c1cccc(NC(=O)C(=O)c2c(O)oc3ccccc3c2=O)c1`, the 50% inhibitory concentration (IC50) in experiment [1], in experiment [3] and in experiment [2] was more than 100 µM in each case.

As for `O=C1Oc2ccccc2C(O)C1Cc1c(O)oc2ccccc2c1=O` (configuration not stated), the IC50 in [1], in experiment [3] and in experiment [2] was more than 100 µM each time.

`O=C1C(O)=C(C(C2=C(O)C(=O)c3ccccc3C2=O)c2ccc(Cl)c(Cl)c2)C(=O)c2ccccc21`: the IC50 turned out to be 52 µM in experiment [1] and 90 µM in experiment [2].

Consider `COc1ccc2c(O)c(S(=O)(=O)c3ccc(Cl)cc3)c(=O)oc2c1`, for which the IC50 in experiment [1], in experiment [3] and in experiment [2] was more than 100 µM in each case.

Consider `O=c1oc2c(-c3ccccc3)cccc2c(O)c1-c1ccccc1`, for which the half-inhibitory concentration (IC50) in experiment [1] was more than 100 µM; in experiment [3], 13 µM; in experiment [2] it was more than 100 µM.

In the case of `Cc1ccc(S(=O)(=O)N/N=C(/CCN2CCCC2)CC(c2ccccc2)c2c(O)oc3ccccc3c2=O)cc1` (configuration not stated), the 50% inhibitory concentration (IC50) in [1], in experiment [3] and in experiment [2] was more than 100 µM throughout.

Consider `O=C(c1cccc([N+](=O)[O-])c1)c1c(O)oc2ccccc2c1=O`, for which the IC50 in [1], in experiment [3] and in experiment [2] was more than 100 µM each time.

Turning to `CC(C)c1cccc(C(C)C)c1NC(=O)C(=O)CC(=O)CC(c1ccccc1)c1c(O)oc2ccccc2c1=O` (configuration not stated), the concentration for half-maximal inhibition (IC50) was more than 100 µM in [1], 31 µM in experiment [3] and more than 100 µM in experiment [2].

`O=c1c(C(c2ccc3c(c2)OCO3)c2c(O)oc3ccccc3c2=O)c(O)oc2ccccc12`: the concentration for half-maximal inhibition (IC50) is 18 µM in experiment [1], 30 µM in [3] and 47 µM in experiment [2].

As to `O=c1oc2cccc(O)c2c(O)c1Cc1ccccc1`, the IC50 in experiment [1], in experiment [3] and in [2] was more than 100 µM throughout.

`O=c1oc2ccccc2c(O)c1-c1ccccc1`: the half-maximal inhibitory concentration (IC50) in [1] is more than 100 µM; in experiment [3], 32 µM; in experiment [2], more than 100 µM.

With `CCCCCCc1cc2c(cc1O)OC(=O)C(C(c1ccccc1)c1c(O)oc3cc(O)c(CCCCCC)cc3c1=O)C2O` (configuration not stated), the IC50 stood at 12 µM in experiment [1], 0.32 µM in experiment [3] and 10.5 µM in experiment [2].

For `O=C1C(O)=C(C(C2=C(O)C(=O)c3ccccc3C2=O)c2ccc(C(C3=C(O)C(=O)c4ccccc4C3=O)C3=C(O)C(=O)c4ccccc4C3=O)cc2)C(=O)c2ccccc21`, the concentration for half-maximal inhibition (IC50) result with CCRF-CEM [9] was “Not Active”; in [1], 2.7 µM; in [5] it was 0.75 µM; in [2] it was 7.5 µM; against DNA topoisomerase 1, 60 µM.

For the compound `O=C(NC1=C(Cl)C(=O)c2ccccc2C1=O)C(=O)c1c(O)c2ccccc2oc1=O`, the IC50 in experiment [1], in [3] and in experiment [2] was more than 100 µM in each case.

Turning to `O=C1C(=O)c2ccccc2C(O)=C1Cc1ccc(Cl)cc1`, the half-maximal inhibitory concentration (IC50) came to 56 µM in experiment [1], 3 µM in [3] and 92 µM in experiment [2].

In the case of `O=C1C(O)=C(C(C#Cc2ccccc2)C2=C(O)C(=O)c3ccccc3C2=O)C(=O)c2ccccc21`, the IC50 in experiment [1] was 72 µM; in [2], more than 100 µM.

For `COc1cc(C(C2=C(O)C(=O)c3ccccc3C2=O)C2=C(O)C(=O)c3ccccc3C2=O)cc(Br)c1O`, the half-inhibitory concentration (IC50) in experiment [1] is 20 µM; in experiment [2], 32 µM.

Turning to `CN(C)c1ccc(C(C2=C(O)C(=O)c3ccccc3C2=O)C2=C(O)C(=O)c3ccccc3C2=O)cc1`, the half-inhibitory concentration (IC50) in experiment [1] and in experiment [2] was more than 100 µM in each case.

For `O=C1C(=O)c2ccccc2C(O)=C1CCCC1CCC2CCCCC2C1` (configuration not stated), the values for the IC50 in [1], in [3] and in experiment [2] were more than 100 µM, 8.5 µM and more than 100 µM, respectively.

With `CCCCCCC/N=C1/C(=O)c2ccccc2C(O)=C1O`, the results for the IC50 in experiment [1], in experiment [3] and in [2] were more than 100 µM, 33 µM and more than 100 µM, respectively.

As for `O=C1C(O)=C(C(C2=C(O)C(=O)c3ccccc3C2=O)c2ccccc2)C(=O)c2ccccc21`, the IC50 in [1] came out at 48 µM; in experiment [2], 68 µM.

On to `O=C1C(=O)c2ccccc2C(O)=C1CSc1ccc(Cl)cc1`, for which the half-maximal inhibitory concentration (IC50) in experiment [1] was more than 100 µM; in experiment [3], 50 µM; in [2], more than 100 µM.

Turning to `CCOC(=O)C(C1=C(O)C(=O)c2ccccc2C1=O)C1=C(O)C(=O)c2ccccc2C1=O`, the concentration for half-maximal inhibition (IC50) in experiment [1] was determined as 60 µM; in experiment [2] it was 92 µM.

Regarding `O=C1C(=O)c2ccccc2C(O)=C1Sc1ccccc1`, the IC50 in experiment [1], in [3] and in experiment [2] was more than 100 µM throughout.

Take `O=C(SCc1c(O)c2ccccc2oc1=O)c1ccccc1`: the concentration for half-maximal inhibition (IC50) in [1], in experiment [3] and in experiment [2] was more than 100 µM in each case.

As to `COc1cc(C(C2=C(O)C(=O)c3ccccc3C2=O)C2=C(O)C(=O)c3ccccc3C2=O)cc(OC)c1OC`, the IC50 in [1] and in [2] was more than 100 µM throughout.

As for `O=C(c1ccc(Cl)cc1)c1c(O)c2ccccc2oc1=O`, the IC50 in experiment [1], in experiment [3] and in experiment [2] was more than 100 µM each time.

On to `CCOC(=O)C(c1c(O)c2ccccc2oc1=O)c1c(O)c2ccccc2oc1=O` [ETHYL BISCOUMACETATE], for which the 50% inhibitory concentration (IC50) in experiment [1], in experiment [3] and in [2] was more than 100 µM each time.

Compound `O=C1C=C(O)C(=O)c2ccccc21` [LAWSONE] displayed an IC50 in [3] of more than 100 µM.

(Values after ChEMBL document CHEMBL1129349, “Antiretroviral agents as inhibitors of both human immunodeficiency virus type 1 integrase and protease” (J Med Chem, 1996).)
